Screens as filed in PubChem.
Sampled rows, rich in hits. Any-hit rate of the full collection: about 2.8%.
Yeast life ext – yeast lifespan extension | S. cerevisiae growth with nicotinamide, OD615; deaD strain in restrictive glucose medium | inhibition of the nicotinamide effect, % at 10 µM | actives 0.68% (n = 130,000) | AID 775;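 active = inhibition above a set limit, placed 3 SD over the median of all compounds, cut at about 26% in these data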;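 note: 0% = nicotinamide-treated wells and 100% = cells grown without nicotinamide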
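assay system = DeaD-strain S. cerevisiae | measured by = absorbance at 615 nm | probe or stimulus = nicotinamide 1.5 mM | buffer or medium = CSMM-D glucose medium, restrictive | times = 48 h at 30 °C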
HCT116 PTEN-null – suppresses growth of cells with PTEN deletion; HCT116 PTEN-null viability, CellTiter-Glo, 60 h; active compounds read low; viability, % at 10 µM; actives 1.2% (n = 140,000); AID 827;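 active = viability at or below a set limit, 4 SD under the median of all tested compounds, cut at about 3.7% in these data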;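 note: PTEN knockout HCT116 line with beta catenin targeted HCT116 as companion control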
Yeast growth inh – yeast BB579 growth reduction in restrictive medium; S. cerevisiae BB579 growth, OD615, 48 h; inhibition, % at 10 µM; actives 0.51% (n = 140,000);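 active = inhibition above a set limit, 3 SD over the mean compound inhibition, cut at about 44% in these data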
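test system = yeast BB579 (DeaD) | buffer or medium = restrictive CSMM-D medium | doses = single compound dose of 10 µM, 0.25% DMSO final | times = 4 h preincubation and 48 h exposure at 30 °C | technique = culture absorbance at 615 nm | benchmarks = amphotericin B 10 µg/mL, positive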
SDO1 yeast rescue – compounds rescuing growth of sdo1-depleted yeast, bone marrow failure model; S. cerevisiae sdo1-depleted JHY4D growth rescue, OD600 30 h; active compounds read high; pdr5 snq2 efflux-pump mutant strain; z-score at 10 µM; actives 0.21% (n = 140,000);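 active = z-score above 3 at both the 24 hr and the 30 hr optical density reads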;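 note: z-score against mean and SD of all compound wells on the same plate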
bCat KO growth – beta-catenin-lacking colon tumor cell growth suppression. HCT116 beta-catenin knockout viability, CellTiter-Glo, 60 h; active compounds read low. viability, % at 10 µM. actives 1.5% (n = 140,000). AID 818;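 active = viability at or under a set limit, the compound median less 4 SD, cut at about 6% in these data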;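 note: 0% = Hyamine 1622 control at 20 µM and 100% = untreated cell control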
An asterisk follows results filed as active; nt = no result given; [ ] = another dose, or the depositor's remark.

SMILES | Yeast life ext | HCT116 PTEN-null | Yeast growth inh | SDO1 yeast rescue | bCat KO growth
O=C(N/N=C/c1ccc(-c2cccc(C(F)(F)F)c2)o1)c1ccccc1Br | -11.8 | 82.1 | -22.1 | -2.08 | 97.5
COc1cc(/C=C2/C(=O)ON=C2c2ccccc2)ccc1O | 12.5 | 61.1 | 86.3* | -0.36 | 68.3
CCOc1cc(CN2CCN(C(=O)c3ccco3)CC2)ccc1OC | -11.6 | 102.2 | -22.5 | -0.37 | 91.7
NC(=O)c1ccc(NC(=O)COC(=O)c2c3c(nc4ccccc24)/C(=C\c2cccs2)CCC3)cc1 | -2.6 | 1.8* | -49.8 | 0.63 | 1.8*
COc1ccc(C(=O)c2c(C(F)(F)F)oc3c2C(=O)c2ccccc2C3=O)cc1 | 2.9 | 1.8* | -45.6 | -2.34 | 1.2*
Cc1nc2ccccc2cc1C(=O)O | 0.1 | 98.3 | -18.9 | -0.07 | 98.7
O=C(NCc1ccc(F)cc1)c1cnc(-c2ccccn2)nc1C(F)(F)F | -10.5 | 107.6 | -15.2 | 1.14 | 96.4
CCC(C)(C)n1nnnc1C(c1cc2cccc(C)c2[nH]c1=O)N1CCCC1 (stereo not drawn) | 36.3* | 94.5 | -36.7 | -1.43 | 88.0
COc1ccc(CNC(=O)c2sc3nc4c(c(C(F)(F)F)c3c2N)CCC4)cc1 | 5.1 | 96.0 | -41.2 | -0.58 | 91.2
Cc1cc(NC(=O)CSc2ccc(-c3nc4cc(C)c(C)cc4[nH]3)cn2)no1 | -16.1 | 89.2 | -44.1 | 0.11 | 92.6
Cc1cc(-c2ccco2)c(C#N)c2nc3ccccc3n12 | -31.9 | 15.4 | 89.4* | -2.67 | 20.6
CCOC(=O)COc1ccccc1/C=N/O | 0.8 | 93.3 | 16.5 | 0.32 | 94.7
O=c1oc2ccccc2c(O)c1/C=C1\C=Nc2ccccc21 | -3.9 | 62.5 | 86.3* | -2.17 | 74.8
Nc1c(S(=O)(=O)c2cccc(Cl)c2)c2nc3ccccc3nc2n1/N=C/c1ccc(O)c(O)c1 | -32.1 | 1.5* | -10.1 | -2.06 | 1.1*
COc1ccc(OCCSc2nnc(-c3ccc(OC)cc3)n2N)cc1 | -6.3 | 90.2 | -10.2 | 0.96 | 104.6
N#CC1=C(N)N2C(=C(C#N)C1c1cccc(Br)c1)Nc1ccccc12 (stereo not drawn) | 1.4 | 2.0* | -44.5 | -1.25 | 3.2*
Cc1cc(C)n(Cc2ccc(NC(=O)c3nn(C)cc3[N+](=O)[O-])cc2)n1 | -10.7 | 1.8* | -19.6 | 0.88 | 5.3*
CCOc1ccc(CCNC(=O)CCCN2C(=O)c3ccccc3C2=O)cc1OCC | -5.3 | 98.4 | -33.0 | 1.48 | 102.2
Cc1cccc(CS(=O)(=O)c2nnc([C@H](Cc3ccccc3)NC(=O)OC(C)(C)C)o2)c1 | 0.1 | 1.4* | -5.8 | -2.41 | 1.4*
COc1cc(-c2nc(-c3ccccc3)c(-c3ccc(F)cc3)[nH]2)cc2c1OCO2 | 8.2 | 76.2 | -45.3 | -0.57 | 68.4
O=C(N/N=C/c1cc([N+](=O)[O-])ccc1N1CCNCC1)c1ccc([N+](=O)[O-])cc1 | -16.3 | 1.1* | -50.2 | 1.02 | 1.6*
CCC(=O)Nc1ccccc1Sc1ncnc2scc(-c3ccccc3)c12 | 61.9* | 76.2 | -33.3 | -1.36 | 80.8
CN1CCN(C(=O)CSc2nc(-c3cccs3)cc(-c3cccs3)c2C#N)CC1 | -36.0 | 4.5 | -67.8 | -1.96 | 3.1*
CCOc1ccccc1-n1c(CN2CCN(C(=O)c3ccco3)CC2)nc2ccccc2c1=O | -15.3 | 2.5* | -47.3 | 0.51 | 3.6*
CCCCC(=O)NC(=S)Nc1c(C)cc(Br)cc1C | -5.2 | 104.6 | -52.1 | -1.07 | 101.8
SMILES | Yeast life ext | HCT116 PTEN-null | Yeast growth inh | SDO1 yeast rescue | bCat KO growth
Cc1ccccc1/C(N)=N/OC(=O)c1cccs1 | -7.7 | 101.5 | -10.3 | -1.61 | 98.5
CN1CCN(S(=O)(=O)c2ccc(Sc3nnnn3-c3ccccc3)c([N+](=O)[O-])c2)CC1 | 0.7 | 3.2* | -26.9 | -0.04 | 5.4*
Cc1ccc(OC(=S)Nc2ccc(O)cc2)cc1 | nt | 87.1 | 83.7* | -0.27 | 88.1
CN(/N=C/c1cc([N+](=O)[O-])ccc1O)c1ccccc1 | -1.2 | 92.9 | -22.9 | -0.45 | 98.3
CC1(C)CC(=O)C2=C(C1)OC(N)=C([N+](=O)[O-])C2c1cccs1 (stereo not drawn) | 27.6* | 99.5 | -20.5 | 0.93 | 92.6
CCc1ccc(OCc2nnc(SCC(=O)Nc3cccc(C(=O)N4CCOCC4)c3)o2)cc1 | -1.0 | 98.1 | -42.2 | 2.26 | 100.4
Cc1cc(C)c2nc(NNC(=O)c3ccc(S(=O)(=O)N4CCc5ccccc5C4)cc3)sc2c1 | 1.3 | 6.5 | 31.0 | -1.63 | 4.0*
O=c1c2sccc2nc(SCc2ccc([N+](=O)[O-])cc2)n1Cc1ccccn1 | -5.2 | 62.5 | -20.9 | -0.88 | 71.1
Cc1nc2ccccc2n1CSc1ccccc1 | 7.3 | 91.6 | -48.8 | 0.92 | 85.4
Cc1ccc(COc2ccc(Br)cc2/C=N/O)cc1 | -8.1 | 64.9 | 89.1* | -1.62 | 67.8
COc1ccc(N/C(C)=C/C(=S)Nc2ccccc2)cc1 | -4.5 | 84.2 | -2.2 | -0.14 | 87.5
O=C(O)CC/C(=N/NC(=O)c1cn(-c2ccccc2)nc1-c1ccccc1)C(=O)O | -3.6 | 92.9 | -21.8 | 0.95 | 95.6
O=C(NCC1CCCO1)/C(=C\c1ccc(Cl)cc1)NC(=O)c1ccccc1 (stereo not drawn) | -4.3 | 97.7 | -28.1 | -0.02 | 94.0
Cc1ccc(-c2csc(N3CCC(NS(=O)(=O)c4ccc5c(c4)OCCO5)CC3)n2)cc1 | 2.2 | 17.0 | -32.6 | -1.38 | 12.7
O=c1nc(-c2ccccc2)n(-c2ccccc2)c2ncccc12 | -8.6 | 97.5 | -16.9 | 1.5 | 97.4
O=C(C1CCC1)N1CCc2cc(S(=O)(=O)NCCN3CCN(c4ccccc4F)CC3)ccc21 | -1.0 | 66.2 | 6.1 | -1.31 | 57.1
COc1ccc(-c2cc(C(F)(F)F)n3nc(C(=O)NCc4ccco4)cc3n2)cc1 | -14.4 | 90.3 | -37.2 | -0.18 | 100.7
COc1cc(S(=O)(=O)Nc2ccc(C)cc2)ccc1NC(=O)c1ccncc1 | -1.5 | 85.4 | -20.6 | 0.19 | 82.3
CCNCCNC(=O)c1c(O)c2ccccc2n(CC)c1=O | 43.6 | 105.0 | -44.6 | 0.51 | 89.4
CCN(CC)S(=O)(=O)c1cc(C(=O)Nc2cc(Cl)ccc2N2CCN(C)CC2)ccc1Cl | -10.3 | 0.5* | -64.8 | -2.39 | 0.6*
OCCCCNCc1ccc(OCc2ccc(Cl)cc2Cl)cc1 | -20.8 | 1.6* | 7.9 | -2.56 | 1.8*
O=C(Cn1c2ccccc2c(=O)c2ccccc21)N/N=C/c1ccc(N2CCCC2)c([N+](=O)[O-])c1 | -3.0 | 7.2 | -27.5 | -0.56 | 2.7*
COc1cccc(CC(=O)Nc2ccc3nc(C)sc3c2)c1 | -2.6 | 95.2 | 79.3* | -1.37 | 95.5
O=C(NC(NC(=S)Nc1ccccc1)C(Cl)(Cl)Cl)c1cccc(Cl)c1 (stereo not drawn) | -6.8 | 2.0* | -13.7 | -0.97 | 2.6*
O=C(NC(NC(=S)Nc1ccc(Cl)cc1Cl)C(Cl)(Cl)Cl)c1cccc([N+](=O)[O-])c1 (stereo not drawn) | -15.7 | 3.3* | -17.0 | -0.39 | 4.1*
Cc1ccc(NC2=C(NC(=O)c3ccccc3)C(=O)c3ccccc3C2=O)cc1Cl | 16.4 | 5.4 | -45.9 | -0.77 | 5.7*
